{
  "source": "paper PMC5362268",
  "about": "(Cell, 2017)",
  "key": {"[1]": {"target": "T1, KRAS^G12D-GppNHp (Homo sapiens, UniProt P01116, G12D)", "assay": "Isothermal titration calorimetry", "assay_type": "binding", "summary_of_the_method": "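Test compound in the cell at 200 µM (1.25% DMSO); protein in the syringe at 2.0 mM, DMSO-matched. Run at 25 °C: 19 × 2 µl injections, 180 s apart; reference power 5 µcal/sec.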"}, "[2]": {"target": "T1, KRAS^G12D-GppNHp", "assay": "Microscale thermophoresis", "assay_type": "binding", "conditions": "selectivity panel", "summary_of_the_method": "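To strip endogenous nucleotide, KRAS G12D (250 μM) in 25 mM HEPES, 100 mM NaCl, 20 mM EDTA and 1 mM GppNHp was shaken at 220 rpm, 30 °C, before MST.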"}, "[3]": {"target": "NRAS^wt (Homo sapiens, UniProt P01111)", "sequence (P01111 whole entry)": "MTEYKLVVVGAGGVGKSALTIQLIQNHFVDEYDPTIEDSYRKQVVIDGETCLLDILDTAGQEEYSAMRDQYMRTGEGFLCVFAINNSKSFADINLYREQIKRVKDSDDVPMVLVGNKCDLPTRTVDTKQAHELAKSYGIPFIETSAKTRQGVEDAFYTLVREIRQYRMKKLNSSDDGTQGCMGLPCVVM", "assay": "MST with RAS GTPases", "assay_type": "binding", "conditions": "selectivity panel, GppNHp-loaded"}, "[4]": {"system": "DLD-1 cells", "assay": "Pan-RAS siRNA knockdown and viability", "assay_type": "cell-based, human", "conditions": "24 h", "summary_of_the_method": "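DLD-1 cells reverse-transfected in 6-well plates with siRNA pools against HRAS, KRAS and NRAS, or a non-targeting pool. Cells then re-suspended in serum-free RPMI and seeded at 10,000 cells/well in 384-well plates overnight. Dilution series added from 10× stocks in serum-free Opti-mem; 24 h incubation; viability by CellTiter-Glo.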"}, "[5]": {"system": "BRAF^V600E-CAAX-expressing MEF cells", "assay": "Viability assay in mouse embryo fibroblasts", "assay_type": "cell-based"}, "[6]": {"system": "HT-1080 cells", "assay": "Caspase 3/7 activation assay", "assay_type": "cell-based, human", "conditions": "24 h; compared with staurosporine", "summary_of_the_method": "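HT-1080 cells seeded at 1,000 cells/well in 384-well plates. After 16 h, test compound was added as a dilution series, made from 50 mM DMSO stocks and transferred into assay wells at 1:5 dilution.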"}, "[7]": {"system": "T-ALL cells with mutant NRAS (G13V and G13D)", "assay": "Viability of primary T-ALL patient samples", "assay_type": "cell-based", "conditions": "Homo sapiens, 72 h", "summary_of_the_method": "(§1)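 Primary T-ALL lymphoblasts, 250,000 per well in 24-well plates, in triplicate. Treated with DMSO vehicle or test compound across 1 to 5 μM for 72 h. Viability by flow-based kit with counting beads, gating out GFP+ stromal cells and PI+ dead cells and particles.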"}, "[8]": {"system": "T-ALL cells with wild-type NRAS", "assay": "Viability of primary T-ALL patient samples", "assay_type": "cell-based, human", "conditions": "5 μM, 72 h, four patient samples", "summary_of_the_method": "as §1"}, "[9]": {"system": "MDA-MB-231 cell line (KRAS^G13D)", "assay": "Multicellular tumor spheroids", "assay_type": "cell-based, human", "conditions": "low-adherence plates, 72 h"}, "[10]": {"system": "pERK and pAKT in Hras^−/−; Nras^−/−; Kras^flox/flox MEFs", "assay": "Western blots of mouse embryo fibroblasts", "assay_type": "cell-based", "conditions": "treatment for 0.6 h, 1 h or 16 h, EGF stimulated", "summary_of_the_method": "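MEFs seeded at 0.25 million/well in DMEM with Glutamax, 10% heat-inactivated FBS and P/S, grown to 80% confluence, then serum-starved 24 h. Serum-free treatment with 5 μM test compound for 35 min or 1 h, or 2 μM for 16 h, then EGF 10 ng/ml for 15 min. Quantified as (phospho/tubulin)/(total/tubulin), normalised to DMSO.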"}, "[11]": {"system": "pERK and pAKT in HT-1080 cells (NRAS^Q61K)", "assay": "Western blots of RAS signaling", "assay_type": "cell-based, human", "summary_of_the_method": "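Cells seeded 16 h before use in DMEM with 10% or 2% FBS plus P/S. Compound added in serum-free DMEM or DMEM 2% FBS for the indicated times. Lysis in HEPES pH 7.4 buffer with phosphatase and protease inhibitors; SDS-PAGE, PVDF transfer, Li-COR blocking, primary antibodies (1:1000) overnight at 4 °C.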"}, "[12]": {"assay": "Microsomal stability assay", "assay_type": "in vitro ADME", "conditions": "human, over 120 minutes", "summary_of_the_method": "(§2)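 Liver microsomes incubated in 100 mM phosphate buffer, pH 7.4, supplemented with an NADPH-regenerating system (solutions A and B).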"}, "[13]": {"assay": "Microsomal stability assay", "assay_type": "in vitro ADME", "conditions": "mouse, over 120 minutes", "summary_of_the_method": "as §2"}, "[14]": {"assay": "Pharmacokinetic analysis in mice", "assay_type": "in vivo, mouse", "conditions": "20 mg/kg, plasma", "summary_of_the_method": "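Plasma flash-frozen in liquid nitrogen, stored at −80 °C, and assayed by UPLC-MS-MS. Plasma from six untreated mice used for calibration and matrix correction. AUCINF calculated from t = 0 to infinity using calculated half-life and last measured concentration.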"}, "[15]": {"system": "KP^f/fC mice", "assay": "Toxicity in KP^f/fC mouse study", "assay_type": "in vivo", "conditions": "30 mg/kg IP once daily"}, "[16]": {"system": "wild-type mice", "assay": "Toxicity and body weight in wild-type mice", "assay_type": "in vivo, mouse", "conditions": "individual mice"}, "[17]": {"system": "pAKT (S473), pERK1/2 and cleaved caspase-3 in KP^f/fC pancreatic tumors", "assay": "KP^f/fC mouse pharmacodynamic study", "assay_type": "in vivo", "conditions": "post- vs pre-treatment tumor samples"}, "[18]": {"assay": "KC mouse weights on study", "assay_type": "in vivo", "conditions": "individual mice"}},
  "note": "Values joined by “and” are separate entries in the source; they are usually repeats but may differ in a detail not shown here. Identical values can stand only once.",
  "data": [
    {"compound": "NC1(C(=O)NCCCn2cc(-c3ccc(OC(F)(F)F)cc3)c3cc(CN4CCN(Cc5c(Cl)cccc5Cl)CC4)ccc32)CCNCC1", "note": "[compound 3144, 4-amino-N-(3-(5-((4-(2,6-dichlorobenzyl)piperazin-1-yl)methyl)-3-(4-(trifluoromethoxy)phenyl)-1H-indol-1-yl)propyl)piperidine-4-carboxamide]", "values": [
      {"measurement": "Kd", "setting": "[1]", "value": "17.8 ± 4.5", "unit": "µM"},
      {"measurement": "binding by MST", "setting": "[2]", "value": "detected binding"},
      {"measurement": "binding by MST", "setting": "[3]", "value": "detected binding"},
      {"measurement": "concentration up to which cells were resistant", "setting": "[4]; DLD-1 (KRAS^G13D), high cell density, no RAS knockdown", "value": "> 20", "unit": "µM"},
      {"measurement": "effect of combined HRAS, NRAS and KRAS knockdown on compound lethality", "setting": "[4]; si-panRAS vs non-targeting siRNA, CellTiter-Glo", "value": "sensitization"},
      {"measurement": "concentrations showing lethality", "setting": "[5]; BRAF^V600E-CAAX-expressing MEFs", "value": "≥ 20", "unit": "µM"},
      {"measurement": "sensitivity after Kras excision and BRAF^V600E-CAAX introduction", "setting": "[5]; compared with Kras^lox/lox MEFs", "value": "resistance"},
      {"measurement": "caspase activity", "setting": "[6]", "value": "induced caspase activity to a similar level as staurosporine"},
      {"measurement": "viability at 5 µM", "setting": "[7]", "value": "20 to 40", "unit": "%"},
      {"measurement": "effect on viability", "setting": "[8]", "value": "no observable effect on viability"},
      {"measurement": "spheroid size", "setting": "[9]", "value": "decreased in size in a dose-dependent manner"},
      {"measurement": "pERK and pAKT abundance", "setting": "[10]", "value": "moderately decreased"},
      {"measurement": "pERK and pAKT abundance", "setting": "[11]", "value": "somewhat decreased"},
      {"measurement": "EGF-induced pAKT and pERK abundance", "setting": "[11]; 10 ng/mL EGF 15 min", "value": "suppressed to a degree"},
      {"measurement": "stability in liver microsomes", "setting": "[12]", "value": "relatively stable"},
      {"measurement": "stability in liver microsomes", "setting": "[13]", "value": "relatively stable"},
      {"measurement": "Tlast", "setting": "[14]; IP, male C57BL/6 mice", "value": 12, "unit": "h"},
      {"measurement": "Tlast", "setting": "[14]; IV, male C57BL/6 mice", "value": 12, "unit": "h"},
      {"measurement": "HL_Lambda_z", "setting": "[14]; PO, male C57BL/6 mice", "value": ">12", "unit": "h"},
      {"measurement": "Tlast", "setting": "[14]; PO, male C57BL/6 mice", "value": 12, "unit": "h"},
      {"measurement": "AUC(0-inf)", "setting": "[14]; male, C57BL/6, mouse, po", "value": 5650, "unit": "ng·h/mL"},
      {"measurement": "toxicity", "setting": "[15]", "value": "Toxicity was observed"},
      {"measurement": "WT mouse weights", "setting": "[16]; day 1 on study", "value": "21.36 and 20.39 and 22.08 and 23.6 and 25"},
      {"measurement": "WT mouse weights", "setting": "[16]; day 2 on study", "value": "20 and 18.8 and 20.6 and 22.7 and 23.38"},
      {"measurement": "WT mouse weights", "setting": "[16]; day 3 on study", "value": "20 and 18.4 and 20.1 and 21.87 and 22.16"},
      {"measurement": "WT mouse weights", "setting": "[16]; day 4 on study", "value": "20.77 and 17.4 and 19 and 21.08 and 23"},
      {"measurement": "WT mouse weights", "setting": "[16]; day 5 on study", "value": "20.78 and 17.27 and 18.6 and 21.4 and 22.18"},
      {"measurement": "cleaved caspase-3 in tumor", "setting": "[17]", "value": "modest increase"},
      {"measurement": "pAKT (S473) and pERK1/2 in tumor", "setting": "[17]; 30 mg/kg IP once daily", "value": "decrease"},
      {"measurement": "KC mouse weights", "setting": "[18]; day 1 on study", "value": "33 and 30.5 and 30.7 and 33.5 and 35.8"},
      {"measurement": "KC mouse weights", "setting": "[18]; day 2 on study", "value": "32.2 and 28.1 and 27.8 and 33.5 and 34.5"},
      {"measurement": "KC mouse weights", "setting": "[18]; day 3 on study", "value": "29.9 and 24.84 and 32 and 26.86"},
      {"measurement": "KC mouse weights", "setting": "[18]; day 4 on study", "value": "28.8 and 23.6 and 30.5"},
      {"measurement": "KC mouse weights", "setting": "[18]; day 5 on study", "value": "28.5 and 30.2"}
    ]}
  ]
}
